Compound activity deposited in PubChem by The Scripps Research Institute Molecular Screening Center.
OX1R antag-1 – OX1R (human) antagonism | O43613 | OX1R-expressing cells, FRET antagonist read-out | inhibition, % at 6.6 µM | 330,000 tested, 1.8% active; in the data active = inhibition mostly above about 38%, no sharp cut-off; inactive = mostly below about 40%
Target sequence (O43613 whole entry, looked up): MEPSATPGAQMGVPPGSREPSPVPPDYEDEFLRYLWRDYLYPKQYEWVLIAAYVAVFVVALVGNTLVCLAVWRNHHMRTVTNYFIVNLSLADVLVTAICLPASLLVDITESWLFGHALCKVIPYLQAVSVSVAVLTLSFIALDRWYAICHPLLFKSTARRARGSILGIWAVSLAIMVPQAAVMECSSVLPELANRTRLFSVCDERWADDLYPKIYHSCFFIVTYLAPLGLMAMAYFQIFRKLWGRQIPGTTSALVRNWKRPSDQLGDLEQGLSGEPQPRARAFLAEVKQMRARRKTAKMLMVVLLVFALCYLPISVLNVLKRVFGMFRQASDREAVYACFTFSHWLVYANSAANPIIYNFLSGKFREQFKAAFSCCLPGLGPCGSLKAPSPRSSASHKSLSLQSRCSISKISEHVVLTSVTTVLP
TAAR1 antagonist – human TAAR1 antagonism; Q96RJ0; CHO RD-HGA16 TAAR1, Fluo-8 calcium fluorescence, antagonist; inhibition, % at 3 µM; 360,000 tested, 1.5% active; AID 624466;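 active = inhibition above a per-plate cutoff, the mean inhibition of test compounds on that plate plus 3 SD, cut at about 49% in these data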
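Assay system: CHO-derived RD-HGA16 cells stably expressing human TAAR1 plus Gα16. Timing: 140 s kinetic read after compound, 140 s after agonist. Technique: kinetic Fluo-8 calcium fluorescence measurement. Measure: % inhibition of agonist calcium response.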
TAAR1 ag – human TAAR1 agonism. CHO RD-HGA16 TAAR1, Fluo-8 calcium fluorescence; vehicle wells 0%, saturating PEA agonist 100%. 360,000 tested, 0.99% active. activation, % at 3 µM. AID 624467. Q96RJ0;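 active = activation above the mean activation of all test compounds in the run plus 3 SD, cut at about 38% in these data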
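test system = CHO RD-HGA16 cells carrying human TAAR1 plus Gα16 | schedule = 17-24 h seeding, 75 min 37 °C dye, 30 min RT | compound dosing = 3 µM single concentration | control set = DMSO and PEA EC100 | replicates = n 1 | signal = Fluo-8 fluorescence, 5 s baseline then 140 s kinetic read | measure = percent activation vs PEA EC100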
GPR7 antagonist – antagonists of human GPR7 (neuropeptides B/W receptor 1); P48145; GPR7-expressing cells, fluorescence antagonist assay; inhibition, % at 4.4 µM; 290,000 tested, 1.1% active; AID 1861; in the data active = inhibition above about 16%, passing the limit was not always enough;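 also: cells stimulated with the agonist NPW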
CHO parental Ca – counter-screen for OX1R antagonists: effect in parental CHO cells; parental CHO-K1, ATP-induced calcium, Fluo-8 fluorescence; inhibition, % at 5.6 µM; 330,000 tested, 0.63% active;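 active = inhibition above that plate's mean sample inhibition plus 3 SD, cut at about 26% in these data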
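Assay system: parental CHO cells; Read-out basis: percent inhibition of ATP-evoked calcium rise, normalized to controls; Benchmarks: ATP and no-ATP DMSO wells; Compound dosing: single nominal dose of 5.6 µM per compound; Signal: Fluo-8 calcium dye fluorescence; Also added: ATP as calcium-mobilizing challenge; Repeats: singlicate.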
OX1R antag-2 – blocks the human orexin 1 receptor; O43613; inhibition, % at 5 µM; AID 434989; 330,000 tested, 0.43% active; CHO/OX1R cells, Fluo-8 calcium fluorescence, orexin A;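 active = inhibition above its plate's threshold, mean inhibition of all tested compounds on the plate plus 3 SD, cut at about 37% in these data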
nonsel antag count – counter-screen for TAAR1 antagonists: nonselective antagonists | counterscreen cell line, calcium fluorescence, antagonist mode | shares compounds with TAAR1 antagonist | inhibition, % at 3 µM | 2,400 tested, 77% active; in the data active = inhibition above about 22%;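 also: CHO-Ga16 host cells stimulated with ATP at an EC80 level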
TAAR1 antag conf – confirmation of human TAAR1 antagonists | shares compounds with TAAR1 antagonist | TAAR1-expressing cells, fluorescence antagonist read-out | inhibition, % at 3 µM | 2,400 tested, 40% active | AID 651785; in the data active = inhibition above about 49%;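 also: CHO-Ga16 host cells challenged with agonist PEA near its EC80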
Ga16 ag counter – counter-screen for TAAR1 antagonists: nonselective Ga16 agonists; 2,400 tested, 18% active; shares compounds with TAAR1 antagonist; activation, % at 3 µM; Ga16-expressing cells, calcium fluorescence, agonist counterscreen; AID 651953; in the data active = activation above about 12%
TAAR1 ag counter – counter-screen for human TAAR1 antagonists: TAAR1 agonists; shares compounds with TAAR1 antagonist; hTAAR1 cell line, fluorescence activation, agonist mode; activation, % at 3 µM; 2,400 tested, 2% active; AID 651955; in the data active = activation above about 37%;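 also: CHO cells stably expressing TAAR1 with calcium dye readout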
A number is an active result; . = inactive; / = no result given. In the library only some 4.5% were active in any assay of this set; here they are far more common.

SMILES	OX1R antag-1	TAAR1 antagonist	TAAR1 ag	GPR7 antagonist	CHO parental Ca	OX1R antag-2	nonsel antag count	TAAR1 antag conf	Ga16 ag counter	TAAR1 ag counter
O=C1CCC(c2ccc3ccccc3c2)O1 (stereo not drawn)	/	.	.	/	/	/	/	/	/	/
C[C@@H]1COc2cc(N3CCCCC3)ccc2S(=O)(=O)N1	/	.	.	/	/	/	/	/	/	/
COc1cccc(C(=O)COC(=O)c2cccs2)c1	.	.	.	.	.	.	/	/	/	/
CC1(C)CC(=O)C=C(c2ccc(-c3ccccc3)cc2)C1=O	/	.	.	/	/	/	/	/	/	/
COC(=O)[C@]12C[C@H](CC(=O)NCCC(C)C)C(=O)N(Cc3ccc4c(c3)OCO4)C1=C[C@H](COCc1ccccc1)O[C@@H]2C	/	.	.	/	/	/	/	/	/	/
CCN(CC)C(=O)c1ncn2c1C(=O)NC[C@@H]2C	/	.	.	/	/	/	/	/	/	/
COc1ccc(Br)cc1CN1CCN(S(=O)(=O)Cc2ccccc2)CC1	.	56	.	.	.	.	.	.	.	.
Cc1ccc(OC(=O)N(C)C[C@@H]2OCc3cn(nn3)CCCC(=O)N([C@H](C)CO)C[C@H]2C)cc1	/	.	.	/	/	/	/	/	/	/
O=[N+]([O-])c1ccc(CN2[C@H](COCc3ccccc3)C=CS2(=O)=O)cc1	/	.	.	/	/	/	/	/	/	/
Cc1sc2ncnc(N3CCC(C(=O)NNC(=O)COc4ccc(Cl)cc4)CC3)c2c1C	/	70	.	/	/	/	38	.	12	.
O=C(CN1CCN(c2ccccn2)CC1)Nc1ccc([N+](=O)[O-])cc1C(=O)Nc1ccccc1F	.	57	.	.	.	.	.	.	16	.
COc1ccccc1N1CCN(C(=O)CCCn2c(=S)[nH]c3ccccc3c2=O)CC1	/	65.0	.	/	/	/	.	.	.	.
O=C(Nc1cc(-c2nc3ncccc3o2)ccc1Cl)c1cccs1	67	60	.	.	.	.	.	.	.	.
OC12CC3C[C@H](C1)C(N1CCOCC1)[C@@H](C3)C2 (stereo partly drawn)	.	.	.	.	.	.	/	/	/	/
O=C1C2C3C=CC(O3)C2C(=O)N1Nc1ccccc1 (stereo not drawn)	/	.	.	/	/	/	/	/	/	/
CCC1CN(C(=O)N2CCC(C(=O)NCc3ccco3)CC2)c2cc(C)ccc2O1 (stereo not drawn)	.	50	.	.	.	.	28	49	.	.
COc1cccc(NC(=O)C2CCN(C(=O)[C@@H]3Cc4ccccc4CN3C(=O)OC(C)(C)C)CC2)c1	.	52.6	.	.	.	.	24.5	.	.	.
CCOCCCNC(=O)CN1C(=O)/C(=C/c2ccccc2C)Sc2ccccc21	.	.	.	.	.	.	/	/	/	/
CCc1nc2ccc(C(=O)NCc3ccc4c(c3)OCO4)cn2c1N(C)C(=O)Cc1ccccc1	/	.	.	/	/	/	/	/	/	/
COc1ccc(CN2CCN(C(c3ccc(F)cc3)c3ccc(F)cc3)CC2)c(OC)c1OC	.	56	.	/	.	.	.	.	.	.
Cc1ccc2nc(NC(=O)C3CCN(S(=O)(=O)c4cccc5nsnc45)CC3)sc2c1	.	65	.	.	.	.	33	.	.	.
COc1cccc(CNC(=O)[C@H]2CCCN2C(=O)[C@H]2CCCN2C(=O)N2CCCCC2)c1	/	.	.	/	/	/	/	/	/	/
CC1=C(C(=O)N(C(C)C)C(C)C)CC(CC(=O)NCc2ccco2)C(=O)N1Cc1ccccc1 (stereo not drawn)	/	.	.	/	/	/	/	/	/	/
CCOc1cc2c(cc1C=O)OC(C)C2 (stereo not drawn)	.	.	.	.	.	.	/	/	/	/
Cc1nnc(NC(=O)C2CCCN2S(=O)(=O)c2ccc(Cl)cc2)s1 (stereo not drawn)	.	.	.	.	.	.	/	/	/	/
SMILES	OX1R antag-1	TAAR1 antagonist	TAAR1 ag	GPR7 antagonist	CHO parental Ca	OX1R antag-2	nonsel antag count	TAAR1 antag conf	Ga16 ag counter	TAAR1 ag counter
COc1ccc(Nc2ncc(C(=O)N3CCN(c4ccc(F)cc4)CC3)c3ccccc23)cc1	.	55.1	.	.	.	.	36.7	54.0	.	.
CC1CN2C(c3ccc([N+](=O)[O-])cc3)=CSC2=N1 (stereo not drawn)	.	.	.	.	.	.	/	/	/	/
c1ccc(COc2cccc(-c3cc4nc(NCCc5ccncc5)ccn4n3)c2)cc1	/	71	.	/	/	/	38	51	.	.
O=C(NCCc1ccc(Cl)cc1)C1CCN(S(=O)(=O)c2cccs2)CC1	.	60.8	.	.	.	.	.	50.0	16.4	.
CC1Nc2ncnc(N3CCN(c4ccccc4)CC3)c2N(Cc2ccccc2)C1=O (stereo not drawn)	.	50.4	.	/	.	.	21.7	.	.	.
O=C1NC(=O)/C(=C/c2cc3c(cc2Br)OCO3)S1	.	.	.	.	.	.	/	/	/	/
CCN(C[C@H]1N[C@@](Cc2ccccc2)(C(=O)OC)[C@H]2C(=O)N(C)C(=O)[C@@H]12)S(=O)(=O)c1ccc(C(F)(F)F)cc1	.	75	.	/	.	.	23	.	.	.
Cc1ccccc1S(=O)(=O)NC(=O)C1(C)CCN1C(=O)Cc1cc(F)ccc1F (stereo not drawn)	/	.	.	/	/	/	/	/	/	/
CC(C)(C)OC(=O)NCc1ccc(CNC(=O)c2nc[nH]c2C(=O)N2CCN(C(=O)OC(C)(C)C)CC2)cc1	.	61.0	.	/	.	.	35.1	52.4	16.3	.
NC(=O)c1cccc(-c2coc3c(C(=O)NCCc4ccccc4)cccc23)c1	/	64	.	/	/	/	36	.	.	.
COc1ccc(C(=O)Nc2ccc(N3CCN(C(=O)c4ccccc4C)CC3)cc2)cc1	.	65.3	.	.	.	.	24.0	.	13.6	.
CCN(CC)S(=O)(=O)c1ccc2[nH]cc(C(=O)NCCC3=CCCCC3)c(=O)c2c1	.	67.0	.	.	.	.	32.2	.	.	.
CC(C)(C)S(=O)N1Cc2cc(C(=O)Nc3ccc(-c4ccccc4)cc3)nc(-c3cccc(-c4cc5ccccc5o4)c3)c2[C@@H]1CCO (stereo partly drawn)	/	.	.	/	/	/	/	/	/	/
c1ccc(-c2nc(-c3ccncc3)no2)cc1	.	.	.	.	.	.	/	/	/	/
